Laboratory results reported in ChEMBL document CHEMBL3763134, “Arylpiperidines as a new class of oxidosqualene cyclase inhibitors” (Eur J Med Chem, 2016).
The source made the active and inactive calls. No cut-off for these calls is given here.

Columns and labels:
HL-60 = test: Inhibition of total cholesterol biosynthesis in human HL60 cells assessed as incorporation of 2-13C-acetate by GC-MS analysis; assay type: functional, cell-based
Outline: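 HL-60 cells incubated with inhibitor in presence of 2-13C-acetate; newly made 13C-labelled cholesterol distinguished from unlabelled pre-existing cholesterol by GC-MS after extraction; IC50 for total cholesterol biosynthesis derived; triplicate experiments.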

[1] = biological target: T1, Lanosterol synthase (Homo sapiens) (UniProt P48449); test: Inhibition of OSC in human HL60 cells assessed as accumulation of 2,3-oxidosqualene by GC-MS method; assay type: cell-based; details: HL-60
T1 sequence (whole entry): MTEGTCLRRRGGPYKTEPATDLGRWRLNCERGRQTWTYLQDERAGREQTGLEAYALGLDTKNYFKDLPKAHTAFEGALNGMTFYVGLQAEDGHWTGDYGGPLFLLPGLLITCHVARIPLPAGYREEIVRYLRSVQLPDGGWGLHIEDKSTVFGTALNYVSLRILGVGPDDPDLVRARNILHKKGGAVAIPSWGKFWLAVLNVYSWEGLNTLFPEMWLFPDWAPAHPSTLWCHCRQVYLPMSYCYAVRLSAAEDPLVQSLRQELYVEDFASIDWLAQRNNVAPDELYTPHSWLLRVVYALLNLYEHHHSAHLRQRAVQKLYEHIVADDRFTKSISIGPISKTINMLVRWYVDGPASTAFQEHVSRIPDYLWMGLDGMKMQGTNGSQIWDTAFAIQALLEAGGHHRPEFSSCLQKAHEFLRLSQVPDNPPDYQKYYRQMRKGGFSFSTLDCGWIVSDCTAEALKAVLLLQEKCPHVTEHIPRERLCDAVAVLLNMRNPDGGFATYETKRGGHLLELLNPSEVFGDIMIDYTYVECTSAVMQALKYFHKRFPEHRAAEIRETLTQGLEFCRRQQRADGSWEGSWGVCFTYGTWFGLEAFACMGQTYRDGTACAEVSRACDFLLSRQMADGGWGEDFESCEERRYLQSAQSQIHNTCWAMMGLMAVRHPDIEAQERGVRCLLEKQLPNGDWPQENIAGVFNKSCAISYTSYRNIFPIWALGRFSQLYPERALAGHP
Outline: (§1)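 Qualitative whole-cell screen: human HL-60 cells incubated with compound, then lysed and extracted; sterol pattern analysed by GC-MS. Enzyme target assigned from characteristic precursor accumulation: 2,3-oxidosqualene for OSC, 7-dehydrocholesterol for dehydrocholesterol reductase.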

[2] = Cytotoxicity against human HL60 cells after 24 hrs by MTT assay; assay type: cell-based; details: HL-60, 24 h
Outline: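 MTT assay on human leukaemia HL-60 cells, following Mosmann; cisplatin as reference; triplicate experiments.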

Lanosterol synthase = biological target: T2, Lanosterol synthase (Homo sapiens, UniProt P48449); test: Inhibition of human OSC expressed in recombinant Saccharomyces cerevisiae SMY8 using [14C]-(3S)-2,3-oxidosqualene as substrate
T2 sequence (P48449 whole entry): T1 sequence (whole entry)
Outline: (§2)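 Homogenates of yeast cultures (SMY8 expressing human or T. cruzi OSC; wild-type S. cerevisiae FL100) incubated with radiolabelled 2,3-oxidosqualene at increasing inhibitor concentrations; IC50 as mean of two separate experiments, each in duplicate.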

[3] = Inhibition of Saccharomyces cerevisiae FL100 wild type OSC using [14C]-(3S)-2,3-oxidosqualene as substrate; outline: as §2
[4] = Inhibition of Trypanosoma cruzi OSC expressed in recombinant Saccharomyces cerevisiae SMY8 using [14C]-(3S)-2,3-oxidosqualene as substrate; outline: as §2
Nakaseomyces glabratus = test: Inhibition of ergosterol biosynthesis in Candida glabrata DSM 11226 at 0.2 to 0.5 times MIC after 48 hrs by GC-MS analysis; assay type: functional, organism-based
Outline: (§3)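 Whole-cell sterol-pattern assay analogous to the cholesterol one, run on S. cerevisiae, Yarrowia lipolytica and Candida glabrata; accumulation of precursor sterols and cellular ergosterol content followed.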

Yarrowia lipolytica = test: Inhibition of ergosterol biosynthesis in Yarrowia lipolytica DSM 1345 at 0.2 to 0.5 times MIC after 48 hrs by GC-MS analysis; assay type: functional, organism-based; outline: as §3
Saccharomyces cerevisiae = test: Inhibition of ergosterol biosynthesis in Saccharomyces cerevisiae DSM 1333 at 0.2 to 0.5 times MIC after 48 hrs by GC-MS analysis; assay type: functional, organism-based; outline: as §3
[5] = Inhibition of Saccharomyces cerevisiae OSC expressed in recombinant Saccharomyces cerevisiae SMY8 using [14C]-(3S)-2,3-oxidosqualene as substrate
[6] = biological target: T3, 7-dehydrocholesterol reductase (Homo sapiens) (UniProt Q9UBM7); test: Inhibition of 7-dehydrocholesterol reductase in human HL60 cells assessed as accumulation of 7-dehydrocholesterol by GC-MS method; assay type: cell-based; details: HL-60; outline: as §1
T3 sequence (whole entry): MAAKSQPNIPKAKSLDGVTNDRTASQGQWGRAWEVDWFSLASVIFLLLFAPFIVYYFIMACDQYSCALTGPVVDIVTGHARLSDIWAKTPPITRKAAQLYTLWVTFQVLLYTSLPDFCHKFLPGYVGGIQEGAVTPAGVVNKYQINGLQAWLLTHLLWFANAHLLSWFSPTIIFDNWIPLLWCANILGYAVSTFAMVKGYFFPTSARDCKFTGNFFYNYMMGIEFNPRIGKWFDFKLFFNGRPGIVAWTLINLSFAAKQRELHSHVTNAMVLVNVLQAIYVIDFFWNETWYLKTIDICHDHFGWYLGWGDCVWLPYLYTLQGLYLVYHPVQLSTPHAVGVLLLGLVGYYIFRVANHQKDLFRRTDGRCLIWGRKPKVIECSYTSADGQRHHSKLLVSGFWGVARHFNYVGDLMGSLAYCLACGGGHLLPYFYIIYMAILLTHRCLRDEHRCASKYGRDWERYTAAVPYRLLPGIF

IC50 (HL-60) [µM]	inhibition [1]	IC50 (Lanosterol synthase) [µM]	IC50 [3] [µM]	IC50 [5] [µM]	inhibition [6]	Structure (SMILES)	IC50 [2] [µM]	IC50 [4] [µM]	inhibition (Nakaseomyces glabratus)	inhibition (Yarrowia lipolytica)	inhibition (Saccharomyces cerevisiae)
1.1	Active	2.06	> 10			CN(C/C=C/c1ccccc1)Cc1ccc(C2CCCN(C)C2)cc1 (configuration not stated)	> 50	> 10			
	Active					CN(CCCc1ccccc1)Cc1ccc(C2CCCN(C)C2)cc1 (racemic)	> 50				
0.37	Active	> 10	> 10			CN1CCC=C(c2ccc(CN(C)Cc3ccc4ccccc4c3)cc2)C1	> 50	> 10	inactive	inactive	inactive
1.29	Active	2.06	> 10			CN(Cc1ccc(Cl)cc1)Cc1ccc(C2CCCN(C)C2)cc1 (configuration not stated)	> 50	> 10			
0.14	Active	4.22	> 10			CN1CCCC(c2ccc3c(c2)CCC3N(C)Cc2ccc(Cl)cc2)C1 (racemic)	> 50	> 10	inactive	inactive	inactive
2.29	Active					CN1CCC=C(c2ccc(CN(C)Cc3ccc([N+](=O)[O-])cc3)cc2)C1	28		inactive	inactive	inactive
					Active	CN(Cc1ccc(Cl)cc1)Cc1cn(C2CCCN(C)C2)nn1 (racemic)	> 50				
2.14	Active	2.51	6.35			CN1CCC=C(c2ccc(CN(C)Cc3ccc(Cl)cc3)cc2)C1	> 50	> 10	inactive	inactive	inactive
1.32	Active	8.51	> 10			CN(Cc1ccc(C2CCCN(C)C2)cc1)Cc1ccc2ccccc2c1 (racemic)	40	> 10			
	Active					CN1CCC=C(c2ccc(CN(C)CCCc3ccccc3)cc2)C1	> 50		inactive	inactive	inactive
0.26	Active	0.51	4.83			CN1CCC(c2ccc(CN(C)Cc3ccc(Cl)cc3)cc2)CC1	> 50	> 10	inactive	inactive	inactive

Further lines, the compound ahead of its results:

Structure (SMILES)	IC50 (HL-60) [µM]	inhibition [1]	IC50 (Lanosterol synthase) [µM]	IC50 [3] [µM]	IC50 [5] [µM]	inhibition [6]	IC50 [2] [µM]	IC50 [4] [µM]	inhibition (Nakaseomyces glabratus)	inhibition (Yarrowia lipolytica)	inhibition (Saccharomyces cerevisiae)
CN(C)Cc1ccc([C@H]2CC[C@H](N(C)C(=O)c3ccc(Cl)cc3)CC2)cc1	0.31	Active					> 50				
CN(C/C=C/c1ccccc1)Cc1ccc(-c2cccnc2)cc1							44				
CC(C)CN(C)Cc1ccc(C2CCCN(C)C2)cc1 (racemic)							> 50				
C=CCN(C)CCCCCCOc1ccc(C(=O)c2ccc(Br)cc2)c(F)c1	0.092	Active			0.9		8				
COc1ccc(CN(C)Cc2ccc(C3=CCCN(C)C3)cc2)cc1							> 50				
COC(=O)c1ccc(CN(C)Cc2ccc(C3=CCCN(C)C3)cc2)cc1							> 50				
CC(C)CN(C)Cc1ccc(C2=CCCN(C)C2)cc1							> 50				
CC(C)CCCN(C)Cc1ccc(C2CCCN(C)C2)cc1 (racemic)							> 50				
CC(C)CCCN(C)Cc1ccc(C2=CCCN(C)C2)cc1							> 50				
CN1CCC=C(c2ccc(CN(C)C/C=C/c3ccccc3)cc2)C1	0.68	Active	5.28	> 10			> 50	> 10	inactive	inactive	inactive
CN(Cc1ccc(Cl)cc1)Cc1ccc(-c2cccnc2)cc1							21				
CN1CCC=C(c2ccc(CN(C)C/C=C/c3ccc([N+](=O)[O-])cc3)cc2)C1	1.28	Active					> 50		inactive	inactive	inactive
CN1CCC=C(c2ccc(CN(C)Cc3ccccc3)cc2)C1							> 50				
CC(C)CCN(C)Cc1ccc(C2CCCN(C)C2)cc1 (racemic)							> 50				
CC(C)CCN(C)Cc1ccc(C2=CCCN(C)C2)cc1							> 50				
